Source: ChEMBL document CHEMBL1131504, “(Z)- and (E)-2-((hydroxymethyl)cyclopropylidene)methyladenine and -guanine. New nucleoside analogues with a broad-spectrum antiviral activity” (J Med Chem, 1998)

What was measured:
[1] = test system: CEM-SS; test: Cytotoxicity on CEM-SS cells; assay type: functional, cell-based; conditions: Homo sapiens
Summary of the method: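 Visual cytotoxicity: microscopic inspection of stationary uninfected CEM or CEM-SS cells from suspension cultures.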

[2] = test system: CCRF-CEM; test: Inhibitory concentration against mitochondrial DNA synthesis CEM cells; assay type: functional, cell-based; conditions: Homo sapiens
Summary of the method: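 CEM cells (2 × 10^5/mL) in RPMI 1640 + 10% dialyzed FBS with compound, re-split with fresh drug on days 4 and 6. On day 8, 1 × 10^5 cells lysed with RNase A and proteinase K, slot-blotted, probed with a mitochondrial DNA-specific probe.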

[3] = test system: CCRF-CEM; test: Cytotoxicity was measured on CEM cells infected with Herpes Simplex virus […]; assay type: functional, cell-based; conditions: Homo sapiens
[4] = test system: Daudi; test: Cytotoxicity on Daudi cells at time of […] in cells not effected by the virus.; assay type: functional, cell-based; conditions: Homo sapiens
[5] = test system: Daudi; test: Inhibitory concentration against epstein-barr virus (EBV) infected daudi cells was determined; assay type: functional, cell-based; conditions: Homo sapiens
Summary of the method: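 Daudi cells infected with P3HR-1 EBV at 0.1–0.2 moi for 45 min at 37 °C, washed, then incubated 48 h with serially diluted drug in RPMI-1640. Acetone-fixed cells stained with anti-VCA monoclonal antibody and FITC anti-mouse IgG, Evans Blue counterstain; 500 cells counted, VCA-positive fraction used for IC50.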

[6] = test system: Human alphaherpesvirus 1; test: Inhibitory concentration against herpes simplex virus type 1 (HSV-1) was determined by enzyme-linked immunosorbent assay (ELISA); assay type: functional, organism-based
[7] = Cytotoxicity on H-1 cells at time of HCMV plaque enumeration in cells not effected by the virus.; assay type: functional, cell-based; conditions: Homo sapiens
[8] = test system: HFF; test: Cytotoxicity on stationary HFF cells at time of HCMV plaque enumeration in cells not effected by the virus.; assay type: functional, cell-based; conditions: Homo sapiens
Summary of the method: (§1)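 Visual cytotoxicity scored microscopically on stationary HFF or MEF cells not affected by virus, at the time of HCMV or MCMV plaque enumeration.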

[9] = test system: HFF; test: IC50 value was evaluated by measuring the %inhibition of Human Herpes Virus 6(HHV-6) infected […] cells using ELISA assay; assay type: functional, cell-based
[10] = test system: HFF; test: IC50 value was evaluated by measuring the %inhibition of Varicella Zoster virus(VZV) infected HFF cells using plaque reduction assay.; assay type: functional, cell-based; conditions: Homo sapiens
Summary of the method: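 HFF cells plated 2 days earlier and infected with VZV (20–30 plaques/well) for 1 h. Six 1:5 drug dilutions in MEM + 2% FBS, no antibody overlay, duplicate wells; extra medium on day 5, 10 days total at 37 °C. Neutral red stain, plaques counted; IC50 from regression.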

[11] = test system: HFF; test: Inhibitory concentration against herpes simplex virus type 1 (HSV-1) infected HFF cells was determined by cytopathic effect inhibition assay; assay type: functional, cell-based; conditions: Homo sapiens
Summary of the method: (§2)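 HFF cells (low passage) seeded 24 h before in MEM + 10% FBS; drug in MEM + 2% FBS, serial 1:5 dilutions in triplicate, 1 h pre-incubation, then HSV-1 or HSV-2 at 1000 pfu/well. Incubated 3 days at 37 °C, crystal violet/ethanol/formaldehyde stain, absorbance at 630 nm; IC50 by linear regression of % inhibition vs log concentration.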

[12] = test system: HFF; test: Inhibitory concentration against human cytomegalovirus replication in HFF cells was determined by cytopathic effect inhibition assay; assay type: functional, cell-based
Summary of the method: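 HFF cells seeded 24 h before; serial 1:5 drug dilutions in MEM + 2% FBS in triplicate, 1 h, then 2500 pfu/well CMV. Incubated 14 days at 37 °C with 50 μL MEM added on day 7; crystal violet stain, read at 630 nm. IC50 from regression.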

[13] = test system: HFF; test: Inhibitory concentration against human cytomegalovirus replication in HFF cells was determined by plaque reduction assay; assay type: functional, cell-based
Summary of the method: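 HFF cells infected with HCMV Towne (~100 pfu/cm2). After adsorption, drug added to duplicate wells at four to eight concentrations; 8–10 days at 37 °C, crystal violet stain, microscopic plaques counted. % plaque reduction vs no-drug control; IC50 by linear regression vs log concentration.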

[14] = test system: HFF; test: Inhibitory concentration against human cytomegalovirus replication in HFF cells was determined by yield reduction assay; assay type: functional
Summary of the method: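 HFF cells (12 500/well) infected with HCMV at moi 0.5–1 and exposed to compound in duplicate at 100 to 0.14 μM for 4 days at 37 °C. After freeze–thaw, supernatants serially diluted onto fresh HFF monolayers and plaques titered; IC90 reported.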

[15] = test system: HFF; test: Compound was tested against HFF cells infected with herpes simplex virus type 2 (HSV-2) by cytopathic effect inhibition assay; assay type: functional, cell-based; conditions: Homo sapiens; summary of the method: as §2
[16] = test system: HepG2; test: Inhibitory concentration against hepatitis B virus infected 2.2.15 cells; assay type: functional, cell-based; conditions: Homo sapiens
Summary of the method: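 HBV-producing 2.2.15 cells in MEM + 10% FBS; compounds added on days 6 and 9, 6 days of exposure. Virions in the medium precipitated with PEG/NaCl, DNA extracted, run on 0.8% agarose, Southern blotted with 32P HBV probe, quantified by densitometry.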

[17] = test system: KB; test: Cytotoxicity was evaluated by measuring the inhibition of KB cell growth.; assay type: functional, cell-based; conditions: Homo sapiens
Summary of the method: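 KB cells at 3000–5000/well, overnight at 37 °C, compound added in triplicate at eight concentrations. Growth over 48 h (two population doublings), then ethanol fixation, 0.1% crystal violet stain, eluted dye read at 570 nm; quadruplicate assays. IC50 by linear regression of % inhibition vs log concentration.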

[18] = test system: MEF; test: Inhibitory concentration against murine cytomegalovirus replication in MEF cells was determined by plaque reduction assay; assay type: functional, cell-based; conditions: Mus musculus
Summary of the method: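 MEF cells plated 2 days earlier and infected with MCMV (20–30 plaques/well) for 1 h. Six 1:5 drug dilutions in MEM + 2% FBS, duplicate wells, 7 days at 37 °C, 1.5% neutral red stain, plaques counted; IC50 by linear regression vs log concentration.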

[19] = test system: Vero; test: Compound was tested against vero cells infected with herpes simplex virus type 2 (HSV-2); assay type: functional, cell-based; conditions: Chlorocebus sabaeus
Summary of the method: (§3)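 Confluent Vero monolayers (RPMI + 5% FBS + 0.1% methylcellulose) infected 1 h with HSV-1 KOS or HSV-2 333 at 20 or 100 pfu/well. Drug overlay in RPMI + 2% dialyzed FBS + 0.1% methylcellulose, 48–72 h at 37 °C, 5% CO2. Crystal violet stain, plaques counted; IC50 by linear regression of % inhibition vs log concentration.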

[20] = test system: Vero; test: Inhibitory concentration against herpes simplex virus type 1 (HSV-1) infected vero cells was determined; assay type: functional, cell-based; conditions: Chlorocebus sabaeus; summary of the method: as §3
[21] = Inhibitory concentration against epstein-barr virus (EBV) infected H-1 cells was determined; assay type: functional, cell-based; conditions: Homo sapiens
Summary of the method: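 H-1 cells (high-yield EBV producer from P3HR-1) kept in log growth, seeded at 2 × 10^5/well with drug in RPMI 1640 + 10% dialyzed FBS for 5 days at 37 °C. Lysates treated with RNase A and proteinase K, slot-blotted, probed with 32P EBV EcoRI C fragment; normalized to Alu DNA vs untreated cells by densitometry.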

[22] = test system: MEF; test: Cytotoxicity on stationary MEF cells at time of MCMV plaque enumeration in cells not effected by the virus.; assay type: functional, cell-based; conditions: Mus musculus; summary of the method: as §1

SMILES | IC50 [1] [µM] | IC50 [2] [µM] | IC50 [3] [µM] | IC50 [4] [µM] | IC50 [5] [µM] | IC50 [6] [µM] | IC50 [7] [µM] | IC50 [8] [µM] | IC50 [9] [µM] | IC50 [10] [µM] | IC50 [11] [µM] | IC50 [12] [µM] | IC50 [13] [µM] | IC90 [14] [µM] | IC50 [15] [µM] | IC50 [16] [µM] | IC50 [17] [µM] | IC50 [19] [µM] | IC50 [20] [µM] | IC50 [21] [µM] | other results
Nc1ncnc2c1ncn2/C=C1/CC1CO (stereo not drawn) | > 100 | > 50 | > 100 | 368 | 3.2 | 33 | > 50 | > 100 | 14 | 2.5 | < 0.14 | 1 | 2.1 | 1.1 | 10.6 | 2 | 78 | 59 | 28 | 0.2 | IC50 [18]: 2.1 µM; IC50 [22]: > 92 µM
Nc1ncnc2c1ncn2/C=C1\CC1CO (stereo not drawn) | > 100 | > 50 | > 100 | > 230 | 71.4 | > 100 | > 50 | > 100 | > 100 | 90.2 | 36 | 395 | > 100 | > 100 | 395 | > 10 | > 100 | > 100 | > 100 | 3 | –
Nc1nc(Cl)c2c(ncn2/C=C2/CC2CO)n1 (stereo not drawn) | > 100 | > 50 | 80 | > 199 | 1.2 | 31 | > 50 | > 100 | 50 | > 518 | > 79.5 | 5.6 | 5 | 0.8 | > 79.5 | > 10 | > 100 | 55 | 52 | 0.7 | IC50 [18]: 0.3 µM; IC50 [22]: 270 µM
Nc1nc(O)c2ncn(/C=C3\CC3CO)c2n1 (stereo not drawn) | > 100 | > 100 | > 100 | > 206 | > 206 | 100 | > 50 | > 100 | > 100 | 263 | > 413 | > 413 | > 100 | – | > 413 | > 10 | > 100 | > 100 | > 100 | > 50 | –
